Results reported in publication PMC3079392 (The Biochemical journal, 2008).
Entries after “also recorded” stand apart in the source; their conditions may differ. Like-named read-outs stand apart in the source and are kept apart here.

How the values were obtained:
110δ = conditions: cited from earlier work
[1] = tested on: PKB/Akt (S473) and S6 (S235,236) phosphorylation; experiment: Western blot of PI3K signaling; assay type: cell-based; conditions: for Temporal inhibition of PKB/Akt and S6 phosphorylation: 1 μM, 1, 6 and 24 h
[2] = cited from earlier work
breast cancer cell lines [3] = experiment: Flow cytometry DNA content with nocodazole protocol; assay type: cell-based
phospho-S6 = experiment: Phospho-S6 immunofluorescence, Cellomics arrayscan; assay type: cell-based; conditions: 1 μM; for S6 phosphorylation following treatment: Hs578t cells, up to 24 h; for Inhibition of S6 phosphorylation by immunofluorescence: 1 h
Outline: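 Cells in 96-well plates; SKBr3 treated 18 h after plating with 1 μM test compound for 1 or 24 h, Hs578t for 24 h. Fixed in 4% paraformaldehyde 15 min, permeabilized in 0.2% Triton X-100 5 min, then blocked in 1% BSA 20 min. Anti-phospho-S6 1 h, fluorescent secondary 1 h, Hoechst. Cytoplasmic intensity (Hoechst-defined nuclear ring) measured on Cellomics ArrayScan, averaged over 200 cells; secondary-only control.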

[4] = tested on: phospho-PKB/Akt (Ser-473); experiment: Western blot of phospho-PKB/Akt; assay type: cell-based; conditions: 1 h; for Increase in PKB phosphorylation induced by siRNA to PTEN: MDA-MB-231 cells with PTEN siRNA, 1 μM; for Inhibition of PKB/Akt phosphorylation: MDA-MB-468 and BT549 cells (PTEN mutant), 0.5, 1 and 10 μM
p110δ/p85α = conditions: read-out: In-vitro IC50 p110δ/p85α; cited from earlier work
breast cancer cell lines [5] = experiment: Cell number by counting Hoechst-stained nuclei; assay type: cell-based
Outline: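 Cells plated in 96-well dishes; test compound added the next day, with medium and fresh compound replaced every 24 h, for 48 h (or 1 μM for 24, 48 and 72 h). Cells then fixed and permeabilized, and nuclei stained with Hoechst. Nuclei counted on a Cellomics ArrayScan reader.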

phospho-S6 (Ser-235,236) = experiment: Western blot of phospho-S6; assay type: cell-based; conditions: 1 h
Outline: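 Cells in 6-well plates (80% confluence) exposed to test compound at 0.5, 1 or 10 μM for 1 h, then scraped into NP40 lysis buffer with phosphatase and protease inhibitors. Detected by HRP secondary and ECL; bands quantified densitometrically.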

breast cancer cell lines [6] = experiment: Flow cytometry DNA content; assay type: cell-based; conditions: for Effects on DNA content: MCF10A, BT474, MDA-MB-231 and MDA-MB-468 cells; for Sub-G1 population (less than 2n DNA content): SKBR3 cells, 24 h
Outline: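 Cells in 6-well plates (80% confluence) treated with test compound: SKBr3 at several concentrations for 24 h; others at 1 μM for 24, 48 or 72 h with fresh compound every 24 h. Adherent plus floating cells pooled and fixed in 70% ethanol. Stained with propidium iodide 10 μg/ml plus RNase A 0.1 mg/ml; 10,000 cells analysed by flow cytometry. Sub-G1 scored as <2n DNA content.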

p110α/p85α = conditions: read-out: In-vitro IC50 p110α/p85α; cited from earlier work
[7] = mutant Ras cell lines MDA-MB-231 and Hs578t, 1 μM PI3K inhibitor, 100 nM rapamycin, nocodazole protocol
[8] = MDA-MB-231 cells, 0.5, 1 and 10 μM
[9] = MCF10A, BT474, SKBR3, BT20, T47D, MCF7 and HS578t, 0.5, 1 and 10 μM, 1 h
[10] = MDA-MB-468 cells (PTEN mutant), 1 μM, nocodazole 70 ng/ml
[11] = MDA-MB-468 cells, 0.5 and 1 μM, 48 h
[12] = five other cell lines, 0.5 and 1 μM, 48 h

## Cc1ccccc1-n1c(Cn2cnc3c(N)ncnc32)nc2cccc(C)c2c1=O [IC87114]
110δ
  Selectivity for 110δ vs. all other PI3K family members: > 100 fold

## O=c1cc(N2CCOCC2)oc2c(-c3ccccc3)cccc12 [LY294002]
[1]; all cell lines examined
  Inhibition of PI3K signaling: effective at inhibiting PI3K signaling in all cell lines examined
[2]; in vivo
  Toxicity when administered systemically in vivo: toxic when administered systemically in vivo

## Oc1cccc(-c2nc(N3CCOCC3)c3oc4ncccc4c3n2)c1 [PI-103]
Breast cancer cell lines [3]; BT474 and MCF10A cells, 1 μM, nocodazole 70 ng/ml
  G1 arrest: induced a G1 arrest
Breast cancer cell lines [3]; MDA-MB-231 and MDA-MB-468 cells, 1 μM, nocodazole 70 ng/ml
  G1 arrest: not in MDA-MB-231 cells or in MDA-MB-468 cells
Breast cancer cell lines [3]; [7]
  G1 arrest: marked insensitivity
phospho-S6
  S6 phosphorylation following treatment: remained inhibited
phospho-S6; SKBr3 cells
  Inhibition of S6 phosphorylation by immunofluorescence: inhibit S6 phosphorylation
[4]
  Increase in PKB phosphorylation induced by siRNA to PTEN: abrogated
p110δ/p85α
  IC50: […]
[1]
  Inhibition of PKB/Akt and S6 phosphorylation: equipotent; also recorded: more potent than PIK-75
Breast cancer cell lines [5]; BT549 and Hs578t cells, 1 μM
  Effect on cell number: resistant to cell number decreases
phospho-S6 (Ser-235,236); [8]
  Inhibition of S6 phosphorylation: still sensitive
Breast cancer cell lines [6]; 1 μM, 24, 48 and 72 h
  Effects on DNA content: […]
Breast cancer cell lines [6]
  Sub-G1 population (less than 2n DNA content): did not induce such an effect
p110α/p85α
  IC50: […]

## Cc1ccc([N+](=O)[O-])cc1S(=O)(=O)N(C)/N=C/c1cnc2ccc(Br)cn12 [PIK-75]
phospho-S6
  S6 phosphorylation following treatment: rapidly recovered to untreated levels
phospho-S6; SKBr3 cells, 1 and 24 h
  Duration of inhibition of S6 phosphorylation by immunofluorescence: sustained
phospho-S6; SKBr3 cells
  Inhibition of S6 phosphorylation by immunofluorescence: inhibit S6 phosphorylation
[1]; BT549 cells
  Temporal inhibition of PKB/Akt and S6 phosphorylation: transient inhibition
[1]; [9]
  Inhibition of PKB/Akt and S6 phosphorylation: equipotent
[1]; T47D, MCF10A, BT20 cells
  Temporal inhibition of PKB/Akt and S6 phosphorylation: sustained
Breast cancer cell lines [5]; Hs578t cells, 48 h of treatment
  Effect on cell number: strongly inhibited cell number
Breast cancer cell lines [5]; eight cell lines, 1 μM, 24, 48 and 72 h
  Loss of cell number: greatest ability to induce loss of cell number
phospho-S6 (Ser-235,236); [8]
  Inhibition of S6 phosphorylation: still sensitive
Breast cancer cell lines [6]; BT474 (rapid), MCF10A and MDA-MB-468 (delayed), 1 μM, 24, 48 and 72 h
  Sub-G1 population: induced a large sub-G1 population
Breast cancer cell lines [6]; MDA-MB-231 cells, 1 μM, 24, 48 and 72 h
  DNA content: strong accumulation of cells with a 4n DNA content
Breast cancer cell lines [6]
  Sub-G1 population (less than 2n DNA content): induced a significant sub-G1 population

## Cc1cc([C@H](C)Nc2ccccc2)c2oc(N3CCOCC3)cc(=O)c2c1 [PIK-108]
Breast cancer cell lines [3]; [10]
  G1 arrest: G1 arrest was uniquely observed; also recorded: partial G1 arrest
phospho-S6; SKBr3 cells
  Inhibition of S6 phosphorylation by immunofluorescence: only a minimal inhibition
[4]
  Increase in PKB phosphorylation induced by siRNA to PTEN: abrogated
  Inhibition of PKB/Akt phosphorylation: able to inhibit the phosphorylation of PKB/Akt
[1]; [9]
  Inhibition of PKB/Akt and S6 phosphorylation: ineffective
Breast cancer cell lines [5]; BT549 cells
  Effect on cell number: did not exhibit these responses to cell number
Breast cancer cell lines [5]; [11]
  Effect on cell number: dose-dependent reduction in cell number
Breast cancer cell lines [5]; [12]
  Effect on cell number: broadly unaffected
Breast cancer cell lines [6]; 1 μM, 24, 48 and 72 h
  Effects on DNA content: Neither PI-103, TGX-286 or PIK-108 showed strong effects

## Cc1cc(C(C)Nc2ccccc2)c2oc(-c3ccncc3)cc(=O)c2c1 (stereo not shown) [TGX-286]
Breast cancer cell lines [3]; [10]
  G1 arrest: G1 arrest was uniquely observed
phospho-S6; SKBr3 cells
  Inhibition of S6 phosphorylation by immunofluorescence: only a minimal inhibition
[4]
  Inhibition of PKB/Akt phosphorylation: able to inhibit the phosphorylation of PKB/Akt
[1]; [9]
  Inhibition of PKB/Akt and S6 phosphorylation: ineffective
Breast cancer cell lines [5]; BT549 cells
  Effect on cell number: did not exhibit these responses to cell number
Breast cancer cell lines [5]; [11]
  Effect on cell number: dose-dependent reduction in cell number
Breast cancer cell lines [5]; [12]
  Effect on cell number: broadly unaffected
Breast cancer cell lines [6]; 1 μM, 24, 48 and 72 h
  Effects on DNA content: Neither PI-103, TGX-286 or PIK-108 showed strong effects

## N#CC(=C(/N)Sc1ccccc1N)/C(C#N)=C(/N)Sc1ccccc1N [U0126]
Breast cancer cell lines [3]; all cell lines examined, 10 μM U0126, nocodazole protocol
  G1 arrest: caused a G1 arrest in all cell lines examined

## Cc1ccc(-c2c(C(=O)CF)n(CCCO)c3ncnc(N)c23)cc1 [fmk]
Breast cancer cell lines [3]; MDA-MB-231 cells (Fig. 5C)
  Effect on cell cycle arrest: not sufficient to cause any effect on cell cycle arrest

## CO[C@H]1C[C@@H]2CC[C@@H](C)[C@@](O)(O2)C(=O)C(=O)N2CCCC[C@H]2C(=O)O[C@H]([C@H](C)C[C@@H]2CC[C@@H](O)[C@H](OC)C2)CC(=O)[C@H](C)/C=C(\C)[C@@H](O)[C@@H](OC)C(=O)[C@H](C)C[C@H](C)/C=C/C=C/C=C/1C [rapamycin]
Breast cancer cell lines [3]; all cells expressing WT Ras, 100 nM rapamycin, nocodazole protocol
  G1 arrest: caused a G1 arrest (to varying degrees)
Breast cancer cell lines [3]; [7]
  G1 arrest: ineffective at causing a G1 arrest
phospho-S6 (Ser-235,236); WT Ras cell lines BT-474 and BT20
  Inhibition of S6 phosphorylation: sufficient to fully inhibit S6 phosphorylation
phospho-S6 (Ser-235,236); mutant Ras MDA-MD-231 cell line
  Inhibition of S6 phosphorylation: residual phosphorylation of S6

## COC[C@H]1OC(=O)c2coc3c2[C@@]1(C)C1=C(C3=O)[C@@H]2CCC(=O)[C@@]2(C)C[C@H]1OC(C)=O [wortmannin]
[2]
  Toxicity when administered systemically in vivo: toxic when administered systemically in vivo
